By EC50 is commonly meant the concentration needed to bring the measured effect to its halfway point. Broadly, the Emax is the greatest response seen or fitted, relative to the assay's reference. The term clearance denotes a measure of how efficiently the substance is removed, as volume per time. The half-life is how long it takes for the measured level to halve. A higher half-life goes with slow decline. By Cmax is commonly meant the peak of the concentration-time curve. For orientation: IC50 means the concentration that inhibits the measured activity by half.

Series [1] has as its target T1, Glucocorticoid receptor (Homo sapiens, UniProt P04150).
T1 sequence (P04150 whole entry): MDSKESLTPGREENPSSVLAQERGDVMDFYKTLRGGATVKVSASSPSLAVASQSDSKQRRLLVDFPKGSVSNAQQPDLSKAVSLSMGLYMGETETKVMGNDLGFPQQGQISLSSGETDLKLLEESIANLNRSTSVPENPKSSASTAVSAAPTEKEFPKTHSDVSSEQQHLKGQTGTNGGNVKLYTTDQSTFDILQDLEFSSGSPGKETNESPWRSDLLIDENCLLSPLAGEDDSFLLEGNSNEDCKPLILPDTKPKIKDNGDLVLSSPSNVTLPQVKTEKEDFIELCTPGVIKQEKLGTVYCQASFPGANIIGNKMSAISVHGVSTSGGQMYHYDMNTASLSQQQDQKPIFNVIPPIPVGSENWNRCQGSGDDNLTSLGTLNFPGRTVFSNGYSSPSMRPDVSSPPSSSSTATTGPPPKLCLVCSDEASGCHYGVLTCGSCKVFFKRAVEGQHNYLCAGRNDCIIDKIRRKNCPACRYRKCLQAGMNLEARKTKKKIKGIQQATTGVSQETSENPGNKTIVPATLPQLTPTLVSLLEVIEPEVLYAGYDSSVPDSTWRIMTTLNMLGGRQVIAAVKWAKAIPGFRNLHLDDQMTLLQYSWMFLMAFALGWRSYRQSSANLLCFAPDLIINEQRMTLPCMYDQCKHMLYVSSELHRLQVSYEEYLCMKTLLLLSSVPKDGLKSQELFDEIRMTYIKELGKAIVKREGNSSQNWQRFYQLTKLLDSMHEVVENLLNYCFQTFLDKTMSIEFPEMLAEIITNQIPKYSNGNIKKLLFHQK
As to the kind of experiment: Agonist activity at human GR expressed in CHO-K1 cells incubated for 20 hrs by luciferase reporter gene assay. The format is cell-based.

The target in series [2] is T2, glucocorticoid receptor (GR) (Homo sapiens, UniProt P04150).
T2 sequence (P04150 whole entry): T1 sequence (P04150 whole entry)
As to the kind of experiment: Agonist activity at human GR expressed in CHO-K1 cells incubated for 20 hrs by luciferase reporter gene assay relative to dexamethasone. The format is cell-based. To be noted: CHO-K1 cells expressing human GR.

In a further series the target is T3, Androgen receptor (Homo sapiens, UniProt P10275).
T3 sequence (P10275 whole entry): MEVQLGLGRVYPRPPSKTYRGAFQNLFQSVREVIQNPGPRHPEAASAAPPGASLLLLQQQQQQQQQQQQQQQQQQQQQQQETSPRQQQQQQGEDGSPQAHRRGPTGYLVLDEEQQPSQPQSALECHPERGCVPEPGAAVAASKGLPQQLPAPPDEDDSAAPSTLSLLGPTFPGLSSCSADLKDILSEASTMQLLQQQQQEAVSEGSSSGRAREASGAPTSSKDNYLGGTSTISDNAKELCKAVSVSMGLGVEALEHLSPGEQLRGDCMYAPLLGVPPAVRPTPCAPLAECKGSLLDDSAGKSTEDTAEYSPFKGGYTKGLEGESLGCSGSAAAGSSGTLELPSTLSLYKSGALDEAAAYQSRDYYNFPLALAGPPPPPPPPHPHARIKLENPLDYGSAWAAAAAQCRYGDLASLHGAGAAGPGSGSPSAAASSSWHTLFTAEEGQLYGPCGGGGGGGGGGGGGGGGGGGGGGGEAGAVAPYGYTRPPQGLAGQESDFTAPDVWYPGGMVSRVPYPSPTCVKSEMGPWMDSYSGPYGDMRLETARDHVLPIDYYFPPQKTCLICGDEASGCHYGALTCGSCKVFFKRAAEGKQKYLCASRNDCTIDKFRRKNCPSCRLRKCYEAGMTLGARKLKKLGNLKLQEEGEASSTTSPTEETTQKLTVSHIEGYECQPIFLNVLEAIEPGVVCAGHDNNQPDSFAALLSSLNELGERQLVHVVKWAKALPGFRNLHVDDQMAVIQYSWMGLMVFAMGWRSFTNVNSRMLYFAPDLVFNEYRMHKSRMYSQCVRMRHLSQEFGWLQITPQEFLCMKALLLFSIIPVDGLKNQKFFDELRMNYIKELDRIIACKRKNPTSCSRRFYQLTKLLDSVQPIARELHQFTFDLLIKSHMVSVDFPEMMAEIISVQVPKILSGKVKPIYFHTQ
As to the kind of experiment: Agonist activity at AR in human MDA-MB-453 cells assessed as increase in […] gene expression at 111 to 333 nM incubated for 24 hrs by RT-qPCR method. It is filed as cell-based. To be noted: mda-mb-453, 24 h, 0.333 µM. In general terms: In qPCR the cycle at which signal appears reflects the starting amount.

Series [3] can be described thus: Clearance in mini pig at 0.5 mg/kg, iv. It is filed as ADME, organism-based, Sus scrofa. To be noted: in vivo.
Series [4] in a line: Volume of distribution at steady state in mini pig at 0.5 mg/kg, iv. The format is ADME, organism-based, Sus scrofa. To be noted: in vivo, read-out: Vdss.
Series [5] is described as follows: Half life in mini pig at 0.5 mg/kg, iv. The format is ADME, organism-based, Sus scrofa. To be noted: in vivo.
Series [6] is described as follows: Cmax in mouse at 5 mg/kg, po. The format is ADME, organism-based. Also on record: dose 5 mg/kg, route oral. To be noted: in vivo.
Series [7] is described as follows: Unbound fraction in human plasma relative to mifepristone. The format is ADME, cell-free.
The target of series [8] is T1, Glucocorticoid receptor. As to the kind of experiment: Antagonist activity at GR in human OVCAR5 assessed as reduction in dexamethasone-induced GILZ gene expression incubated for 24 hrs by RT-qPCR method.
Series [9] deals with T4, Glucocorticoid receptor (Homo sapiens) (UniProt P04150).
T4 sequence (whole entry): T1 sequence (P04150 whole entry)
As to the kind of experiment: (§1) Antagonist activity at GR in human OVCAR5 assessed as reduction in dexamethasone-induced FKBP5 gene expression incubated for 24 hrs by RT-qPCR method.

The target of series [10] is T1, Glucocorticoid receptor. Described as §1.
A further series has as its system Mus musculus. As to the kind of experiment: In-vivo antagonist activity at GR in nude mouse xenografted with human OVCAR5 cells assessed as reduction in dexamethasone-induced FKBP5 gene expression at 25 to 75 mg/kg, po dosed as gavage and measured after 6 hrs by RT-qPCR method. It is filed as functional, organism-based. The method, boiled down: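 OVCAR5 xenograft mice received dexamethasone 0.5 mg/kg by intraperitoneal injection with or without a single oral gavage dose of the antagonist at 25, 50 or 75 mg/kg. Tumors and plasma collected 6 h later. Tumor FKBP5 mRNA measured by RT-qPCR. Unbound plasma concentration of the antagonist determined, n = 4 mice per group. FKBP5 effects tested by one-way ANOVA with Dunnett's test versus the vehicle group.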
On the technique in general: A xenograft is tissue or cells of one species grown in another, often human tumour cells in immunodeficient mice.

The compound `CC(C)N(C)c1ccc([C@H]2C[C@@]3(C)[C@@H](CC[C@@]3(O)C#CC(C)(C)C)[C@@H]3CCC4=CC(=O)CC[C@@H]4[C@H]32)cc1` displayed a 50% effective concentration (EC50) on Glucocorticoid receptor [1] of over 2500 nM. Further, in [2], the Emax at 20 h amounted to 2.3%. For the same compound, at Androgen receptor, the Activity entry is “Not Active”. Also, the clearance in [3] was 18.3 mL/min/kg. Also, in series [4], the Vd turned out to be 7.8 L/kg. For the same compound, in series [5], the half-life was 12.2 h. In [6], this compound had a Cmax of 274 ng/mL. Besides, the Ratio in series [7] is 10. Further, the values for the IC50 on Glucocorticoid receptor [8] and on Glucocorticoid receptor [10] were 21.2 nM and 17.2 nM, respectively. For the same compound, the inhibition entry (in [9]; with Mus musculus) was “Dose-dependent effect” in each case.
